From PMC6977399 (Clinical Pharmacology and Therapeutics, 2019)

Assays:
CYP2D6 = CYP2D6 (Homo sapiens, UniProt P10635); experiment: CYP inhibition in human liver microsomes; type: in vitro ADME; settings: up to 15 μM
CYP3A [1] = settings: 200 mg b.i.d.; based on MDZ AUC increase, weak > 1.25 to < 2-fold
CYP1A2 = target: T1, CYP1A2 (Homo sapiens, UniProt P05177); experiment: CYP inhibition in human liver microsomes; type: in vitro ADME; settings: up to 50 μM
T1 sequence (P05177 1-516): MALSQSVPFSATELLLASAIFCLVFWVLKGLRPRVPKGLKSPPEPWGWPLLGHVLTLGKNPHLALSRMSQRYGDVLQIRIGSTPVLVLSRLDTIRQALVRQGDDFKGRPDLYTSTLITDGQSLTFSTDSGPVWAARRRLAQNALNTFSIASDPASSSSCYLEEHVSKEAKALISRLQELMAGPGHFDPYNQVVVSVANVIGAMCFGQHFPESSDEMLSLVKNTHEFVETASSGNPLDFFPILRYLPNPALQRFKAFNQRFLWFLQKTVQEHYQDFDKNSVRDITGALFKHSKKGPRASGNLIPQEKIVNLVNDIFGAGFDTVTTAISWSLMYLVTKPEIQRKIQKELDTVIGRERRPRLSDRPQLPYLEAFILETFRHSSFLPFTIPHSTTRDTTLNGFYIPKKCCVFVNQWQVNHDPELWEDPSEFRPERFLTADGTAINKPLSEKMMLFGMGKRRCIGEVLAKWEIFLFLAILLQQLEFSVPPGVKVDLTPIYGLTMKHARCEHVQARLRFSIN
In short: (§1)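 Reversible inhibition: test compound pre-incubated 10 min at 37°C with pooled human liver microsomes plus an isoform-selective probe substrate. Reaction started with NADPH (1.3 mM), then quenched with 3% formic acid in acetonitrile containing internal standard. CYP-specific metabolite formation measured by LC-MS/MS. Activity expressed as % control = (peak area ratio with compound / without compound) × 100.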

OATP1B3 = target: T2, OATP1B3 (Homo sapiens, UniProt Q9NPD5); experiment: Inhibition of OATP1B3-mediated CCK-8 uptake in HEK293 cells; type: in vitro ADME
T2 sequence (Q9NPD5 1-702): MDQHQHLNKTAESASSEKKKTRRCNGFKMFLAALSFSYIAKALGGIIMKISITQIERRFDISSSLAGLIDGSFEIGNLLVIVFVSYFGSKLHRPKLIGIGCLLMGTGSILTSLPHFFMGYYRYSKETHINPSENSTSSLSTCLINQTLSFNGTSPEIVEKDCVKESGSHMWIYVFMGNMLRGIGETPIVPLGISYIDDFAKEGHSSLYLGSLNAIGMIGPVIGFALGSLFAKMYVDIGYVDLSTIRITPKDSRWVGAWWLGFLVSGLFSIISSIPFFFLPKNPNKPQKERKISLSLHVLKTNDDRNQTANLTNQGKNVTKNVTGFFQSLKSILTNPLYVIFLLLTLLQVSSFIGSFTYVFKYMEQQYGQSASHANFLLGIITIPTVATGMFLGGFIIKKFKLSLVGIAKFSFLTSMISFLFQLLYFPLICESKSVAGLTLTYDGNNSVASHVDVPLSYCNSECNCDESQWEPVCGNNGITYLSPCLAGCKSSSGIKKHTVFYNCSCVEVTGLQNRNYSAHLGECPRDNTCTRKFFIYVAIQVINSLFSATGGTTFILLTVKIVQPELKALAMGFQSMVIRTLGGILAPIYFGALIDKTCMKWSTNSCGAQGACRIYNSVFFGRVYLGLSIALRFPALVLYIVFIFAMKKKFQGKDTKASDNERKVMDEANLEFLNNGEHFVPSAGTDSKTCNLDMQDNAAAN

CYP2C19 = CYP2C19 (Homo sapiens, UniProt P33261); experiment: CYP inhibition in human liver microsomes; type: in vitro ADME; settings: up to 15 μM
In short: as §1

[2] = Fenebrutinib plasma exposure at 200 mg b.i.d. in the clinical DDI study; type: in vivo; settings: human, oral, observed Cmax at steady-state, data not shown
CYP3A [3] = experiment: Time-dependent inhibition of CYP3A in human liver microsomes; type: in vitro ADME; settings: for kinact: human
human OAT3 = target: T3, human OAT3 (Homo sapiens, UniProt Q8TCC7); experiment: Inhibition of OAT3-mediated estrone-3-sulfate uptake in HEK293 cells; type: in vitro ADME
T3 sequence (Q8TCC7 1-542): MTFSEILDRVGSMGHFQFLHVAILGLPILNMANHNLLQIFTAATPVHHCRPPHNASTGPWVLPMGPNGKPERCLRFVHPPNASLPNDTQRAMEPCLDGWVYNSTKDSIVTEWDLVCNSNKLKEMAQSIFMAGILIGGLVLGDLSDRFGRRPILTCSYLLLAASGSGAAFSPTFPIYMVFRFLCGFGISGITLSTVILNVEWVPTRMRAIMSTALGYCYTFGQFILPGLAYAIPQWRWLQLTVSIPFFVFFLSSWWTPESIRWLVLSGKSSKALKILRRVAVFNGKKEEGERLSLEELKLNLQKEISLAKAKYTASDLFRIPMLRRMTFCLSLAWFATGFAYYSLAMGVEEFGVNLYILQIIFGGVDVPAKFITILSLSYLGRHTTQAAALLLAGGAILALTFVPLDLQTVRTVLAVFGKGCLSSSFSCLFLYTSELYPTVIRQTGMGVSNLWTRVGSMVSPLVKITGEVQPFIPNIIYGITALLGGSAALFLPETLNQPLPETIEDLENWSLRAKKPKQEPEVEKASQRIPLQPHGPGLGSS
In short: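 HEK293 cells stably expressing human OAT3, with mock-transfected HEK293 as control cells. Uptake was run at 37°C in HK buffer (pH 7.4) with 1 μM ³H-estrone-3-sulfate plus test compound or DMSO vehicle. Cells were washed twice, lysed in 0.1 M NaOH, and counted by liquid scintillation. Transporter-specific uptake was taken as uptake in transfected cells minus uptake in control cells.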

CYP2D6, sequence (P10635 whole entry): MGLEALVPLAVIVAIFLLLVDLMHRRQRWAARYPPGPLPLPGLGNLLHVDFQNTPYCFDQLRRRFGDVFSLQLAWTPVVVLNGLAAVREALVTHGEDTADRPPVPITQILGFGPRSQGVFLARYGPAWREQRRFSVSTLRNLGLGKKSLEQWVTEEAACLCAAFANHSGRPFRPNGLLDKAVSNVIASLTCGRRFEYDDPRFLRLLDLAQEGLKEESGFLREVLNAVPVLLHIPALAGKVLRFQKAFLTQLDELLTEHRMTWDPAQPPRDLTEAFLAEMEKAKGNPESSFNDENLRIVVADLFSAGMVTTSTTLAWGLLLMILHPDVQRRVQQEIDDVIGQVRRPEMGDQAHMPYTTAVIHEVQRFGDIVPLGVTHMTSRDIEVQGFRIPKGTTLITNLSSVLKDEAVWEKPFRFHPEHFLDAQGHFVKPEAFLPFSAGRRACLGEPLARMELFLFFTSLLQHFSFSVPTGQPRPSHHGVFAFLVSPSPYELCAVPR
CYP2C19, sequence (P33261 whole entry): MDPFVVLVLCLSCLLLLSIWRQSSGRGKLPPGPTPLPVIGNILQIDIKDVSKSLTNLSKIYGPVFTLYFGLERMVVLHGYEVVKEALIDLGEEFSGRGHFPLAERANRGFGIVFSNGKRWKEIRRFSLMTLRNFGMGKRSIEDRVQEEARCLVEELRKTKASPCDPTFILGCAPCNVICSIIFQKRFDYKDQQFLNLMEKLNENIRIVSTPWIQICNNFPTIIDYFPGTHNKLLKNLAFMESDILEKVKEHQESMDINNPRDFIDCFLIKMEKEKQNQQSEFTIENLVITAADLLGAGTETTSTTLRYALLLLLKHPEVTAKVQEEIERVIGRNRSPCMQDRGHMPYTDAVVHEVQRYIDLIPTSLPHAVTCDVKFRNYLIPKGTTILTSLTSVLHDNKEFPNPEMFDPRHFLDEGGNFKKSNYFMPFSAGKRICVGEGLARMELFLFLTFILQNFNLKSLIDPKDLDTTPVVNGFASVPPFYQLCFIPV

Compound: C[C@H]1CN(C2COC2)CCN1c1ccc(Nc2cc(-c3ccnc(N4CCn5c(cc6c5CC(C)(C)C6)C4=O)c3CO)cn(C)c2=O)nc1 [fenebrutinib]
- reversible or time-dependent inhibition of CYP2D6 (CYP2D6): No reversible or time‐dependent inhibition
- clinical classification as CYP3A inhibitor (CYP3A [1]): weak inhibitor
- reversible or time-dependent inhibition of CYP1A2 (CYP1A2): No reversible or time‐dependent inhibition
- IC50 (OATP1B3): 7.15 µM
- inhibition at 30 μM (OATP1B3; human, HEK293 cells stably expressing human OATP1B3, pH 7.4, probe CCK-8 (0.1 μM)): 86.7%
- reversible or time-dependent inhibition of CYP2C19 (CYP2C19): No reversible or time‐dependent inhibition
- Cmax [2]: ~1000 nM
- kinact/Ki ratio, CYP3A (CYP3A [3]): 23.3 M⁻¹ s⁻¹
- time-dependent inhibition (TDI) of CYP3A (CYP3A [3]; MDZ and testosterone as probe substrates): TDI was observed
- kinact (CYP3A [3]; probe midazolam (50 µM)): 0.00019 s⁻¹
- kinact (CYP3A [3]; probe testosterone (250 µM)): 0.00025 s⁻¹
- inhibition of OAT3 uptake transporter (human OAT3; at clinically relevant concentrations): no evidence of inhibition
- influence on OAT3-mediated accumulation of estrone-3-sulfate (human OAT3; up to 30 μM, the highest concentration tested, HEK293 cells): did not influence
